Laboratory results from ChEMBL document CHEMBL2429736, “Calix[4]arene methylenebisphosphonic acids as inhibitors of protein tyrosine phosphatase 1B” (Bioorg Med Chem Lett, 2013).
The source made the active and inactive calls. No cut-off for these calls is given here.

Legend:
[1] = target: T1, Tyrosine-protein phosphatase non-receptor type 1 (Homo sapiens) (UniProt P18031); experiment: Inhibition of recombinant full length PTP1B (unknown origin) assessed as p-nitrophenyl phosphate conversion to p-nitrophenol by spectrophotometric analysis; settings: TDE = time-dependent effect
T1 sequence (whole entry): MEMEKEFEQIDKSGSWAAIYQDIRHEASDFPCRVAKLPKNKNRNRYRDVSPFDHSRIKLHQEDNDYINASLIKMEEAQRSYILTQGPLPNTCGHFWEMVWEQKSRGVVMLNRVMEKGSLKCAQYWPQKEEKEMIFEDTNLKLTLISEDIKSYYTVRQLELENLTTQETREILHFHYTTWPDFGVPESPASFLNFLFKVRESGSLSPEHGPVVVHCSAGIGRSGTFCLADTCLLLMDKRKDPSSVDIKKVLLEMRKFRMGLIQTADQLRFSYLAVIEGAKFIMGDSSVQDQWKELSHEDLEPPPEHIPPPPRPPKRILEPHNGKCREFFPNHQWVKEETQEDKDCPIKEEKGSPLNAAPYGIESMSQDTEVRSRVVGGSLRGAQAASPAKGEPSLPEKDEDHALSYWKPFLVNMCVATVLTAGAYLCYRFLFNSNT
Procedure, shortened: (§1)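 Recombinant full-length PTP1B (5 nM final) in 50 mM Bis-Tris pH 7.2, 100 mM NaCl, 1 mM DTT, 2 mM EDTA, 1 vol % DMSO, 2 mM p-nitrophenyl phosphate plus inhibitor. Mixture preincubated 5 min at 37 C, started by adding enzyme. p-Nitrophenol release followed. IC50 taken from dose-response curve as 50% activity loss after 10 min.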

[2] = target: T2, Tyrosine-protein phosphatase non-receptor type 1 (Homo sapiens, UniProt P18031); experiment: Inhibition of recombinant full length PTP1B (unknown origin) assessed as p-nitrophenyl phosphate conversion to p-nitrophenol after 10 mins by spectrophotometric analysis; procedure, shortened: as §1
T2 sequence (P18031 whole entry): T1 sequence (whole entry)

Homo sapiens [3] = species: Homo sapiens; experiment: Selectivity ratio of IC50 for TCPTP (unknown origin) to IC50 for recombinant full length PTP1B (unknown origin)
[4] = target: Receptor-type tyrosine-protein phosphatase beta (Homo sapiens, UniProt P23467); experiment: Inhibition of PTPbeta (unknown origin) assessed as p-nitrophenyl phosphate conversion to p-nitrophenol after 10 mins by spectrophotometric analysis
Sequence of Receptor-type tyrosine-protein phosphatase beta (P23467 whole entry): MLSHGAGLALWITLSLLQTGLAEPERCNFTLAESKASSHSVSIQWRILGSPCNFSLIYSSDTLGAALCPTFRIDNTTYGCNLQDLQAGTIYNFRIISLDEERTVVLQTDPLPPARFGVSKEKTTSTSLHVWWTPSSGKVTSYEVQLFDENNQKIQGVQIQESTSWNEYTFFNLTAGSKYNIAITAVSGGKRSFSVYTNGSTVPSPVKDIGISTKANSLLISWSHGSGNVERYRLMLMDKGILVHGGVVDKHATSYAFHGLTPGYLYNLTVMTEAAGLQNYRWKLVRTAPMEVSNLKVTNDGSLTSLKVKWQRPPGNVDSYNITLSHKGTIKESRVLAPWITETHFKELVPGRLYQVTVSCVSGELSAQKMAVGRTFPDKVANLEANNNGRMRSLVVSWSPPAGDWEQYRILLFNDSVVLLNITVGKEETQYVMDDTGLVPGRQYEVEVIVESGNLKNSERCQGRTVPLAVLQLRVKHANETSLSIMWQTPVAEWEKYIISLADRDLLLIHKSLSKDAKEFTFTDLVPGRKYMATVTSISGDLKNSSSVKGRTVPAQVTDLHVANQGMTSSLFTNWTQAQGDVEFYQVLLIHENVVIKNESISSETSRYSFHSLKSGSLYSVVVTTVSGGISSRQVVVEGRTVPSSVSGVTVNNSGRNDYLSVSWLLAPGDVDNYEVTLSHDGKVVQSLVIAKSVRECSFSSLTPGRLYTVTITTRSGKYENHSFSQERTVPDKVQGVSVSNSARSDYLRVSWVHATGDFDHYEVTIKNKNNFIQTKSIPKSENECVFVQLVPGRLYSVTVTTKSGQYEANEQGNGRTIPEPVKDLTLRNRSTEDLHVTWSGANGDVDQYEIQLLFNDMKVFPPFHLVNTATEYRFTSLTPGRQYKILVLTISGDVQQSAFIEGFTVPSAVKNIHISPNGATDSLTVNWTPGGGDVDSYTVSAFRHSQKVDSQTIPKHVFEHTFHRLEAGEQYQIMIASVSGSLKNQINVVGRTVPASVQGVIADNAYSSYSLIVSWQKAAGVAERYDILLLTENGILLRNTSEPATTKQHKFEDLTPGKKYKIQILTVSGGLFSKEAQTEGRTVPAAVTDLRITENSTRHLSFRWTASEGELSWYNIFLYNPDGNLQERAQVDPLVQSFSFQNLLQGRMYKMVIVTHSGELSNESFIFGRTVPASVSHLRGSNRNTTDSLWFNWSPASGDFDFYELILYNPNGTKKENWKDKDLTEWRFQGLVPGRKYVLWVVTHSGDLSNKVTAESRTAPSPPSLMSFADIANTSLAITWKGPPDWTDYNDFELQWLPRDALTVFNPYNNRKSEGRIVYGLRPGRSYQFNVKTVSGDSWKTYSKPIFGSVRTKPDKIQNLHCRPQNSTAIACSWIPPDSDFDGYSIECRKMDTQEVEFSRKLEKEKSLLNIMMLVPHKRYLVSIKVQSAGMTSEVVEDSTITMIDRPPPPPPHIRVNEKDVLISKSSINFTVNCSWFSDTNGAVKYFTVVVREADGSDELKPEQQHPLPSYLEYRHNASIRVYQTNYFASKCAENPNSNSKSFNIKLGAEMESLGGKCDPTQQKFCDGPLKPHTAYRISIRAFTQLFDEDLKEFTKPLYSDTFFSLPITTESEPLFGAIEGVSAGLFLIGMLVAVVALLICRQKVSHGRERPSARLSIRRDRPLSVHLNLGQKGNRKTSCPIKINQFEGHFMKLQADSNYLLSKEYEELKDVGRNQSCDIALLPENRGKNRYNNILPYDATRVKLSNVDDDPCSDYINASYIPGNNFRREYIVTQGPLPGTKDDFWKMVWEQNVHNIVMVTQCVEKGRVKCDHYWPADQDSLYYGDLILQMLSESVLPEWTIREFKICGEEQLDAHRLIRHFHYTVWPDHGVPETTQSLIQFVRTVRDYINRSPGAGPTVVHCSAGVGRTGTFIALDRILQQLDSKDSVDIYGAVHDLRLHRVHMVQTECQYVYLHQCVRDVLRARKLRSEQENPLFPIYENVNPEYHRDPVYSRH
Procedure, shortened: (§2)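 p-Nitrophenyl phosphate substrate at 2 mM for TC-PTP and LAR, 1 mM for PTPbeta, 5 mM for CD45, 7 mM for SHP2. p-Nitrophenol release followed. IC50 read from dose-dependent curve as the concentration giving 50% activity after 10 min incubation.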

[5] = target: Receptor-type tyrosine-protein phosphatase F (Homo sapiens, UniProt P10586); experiment: Inhibition of LAR (unknown origin) assessed as p-nitrophenyl phosphate conversion to p-nitrophenol after 10 mins by spectrophotometric analysis; procedure, shortened: as §2
Sequence of Receptor-type tyrosine-protein phosphatase F (P10586 whole entry): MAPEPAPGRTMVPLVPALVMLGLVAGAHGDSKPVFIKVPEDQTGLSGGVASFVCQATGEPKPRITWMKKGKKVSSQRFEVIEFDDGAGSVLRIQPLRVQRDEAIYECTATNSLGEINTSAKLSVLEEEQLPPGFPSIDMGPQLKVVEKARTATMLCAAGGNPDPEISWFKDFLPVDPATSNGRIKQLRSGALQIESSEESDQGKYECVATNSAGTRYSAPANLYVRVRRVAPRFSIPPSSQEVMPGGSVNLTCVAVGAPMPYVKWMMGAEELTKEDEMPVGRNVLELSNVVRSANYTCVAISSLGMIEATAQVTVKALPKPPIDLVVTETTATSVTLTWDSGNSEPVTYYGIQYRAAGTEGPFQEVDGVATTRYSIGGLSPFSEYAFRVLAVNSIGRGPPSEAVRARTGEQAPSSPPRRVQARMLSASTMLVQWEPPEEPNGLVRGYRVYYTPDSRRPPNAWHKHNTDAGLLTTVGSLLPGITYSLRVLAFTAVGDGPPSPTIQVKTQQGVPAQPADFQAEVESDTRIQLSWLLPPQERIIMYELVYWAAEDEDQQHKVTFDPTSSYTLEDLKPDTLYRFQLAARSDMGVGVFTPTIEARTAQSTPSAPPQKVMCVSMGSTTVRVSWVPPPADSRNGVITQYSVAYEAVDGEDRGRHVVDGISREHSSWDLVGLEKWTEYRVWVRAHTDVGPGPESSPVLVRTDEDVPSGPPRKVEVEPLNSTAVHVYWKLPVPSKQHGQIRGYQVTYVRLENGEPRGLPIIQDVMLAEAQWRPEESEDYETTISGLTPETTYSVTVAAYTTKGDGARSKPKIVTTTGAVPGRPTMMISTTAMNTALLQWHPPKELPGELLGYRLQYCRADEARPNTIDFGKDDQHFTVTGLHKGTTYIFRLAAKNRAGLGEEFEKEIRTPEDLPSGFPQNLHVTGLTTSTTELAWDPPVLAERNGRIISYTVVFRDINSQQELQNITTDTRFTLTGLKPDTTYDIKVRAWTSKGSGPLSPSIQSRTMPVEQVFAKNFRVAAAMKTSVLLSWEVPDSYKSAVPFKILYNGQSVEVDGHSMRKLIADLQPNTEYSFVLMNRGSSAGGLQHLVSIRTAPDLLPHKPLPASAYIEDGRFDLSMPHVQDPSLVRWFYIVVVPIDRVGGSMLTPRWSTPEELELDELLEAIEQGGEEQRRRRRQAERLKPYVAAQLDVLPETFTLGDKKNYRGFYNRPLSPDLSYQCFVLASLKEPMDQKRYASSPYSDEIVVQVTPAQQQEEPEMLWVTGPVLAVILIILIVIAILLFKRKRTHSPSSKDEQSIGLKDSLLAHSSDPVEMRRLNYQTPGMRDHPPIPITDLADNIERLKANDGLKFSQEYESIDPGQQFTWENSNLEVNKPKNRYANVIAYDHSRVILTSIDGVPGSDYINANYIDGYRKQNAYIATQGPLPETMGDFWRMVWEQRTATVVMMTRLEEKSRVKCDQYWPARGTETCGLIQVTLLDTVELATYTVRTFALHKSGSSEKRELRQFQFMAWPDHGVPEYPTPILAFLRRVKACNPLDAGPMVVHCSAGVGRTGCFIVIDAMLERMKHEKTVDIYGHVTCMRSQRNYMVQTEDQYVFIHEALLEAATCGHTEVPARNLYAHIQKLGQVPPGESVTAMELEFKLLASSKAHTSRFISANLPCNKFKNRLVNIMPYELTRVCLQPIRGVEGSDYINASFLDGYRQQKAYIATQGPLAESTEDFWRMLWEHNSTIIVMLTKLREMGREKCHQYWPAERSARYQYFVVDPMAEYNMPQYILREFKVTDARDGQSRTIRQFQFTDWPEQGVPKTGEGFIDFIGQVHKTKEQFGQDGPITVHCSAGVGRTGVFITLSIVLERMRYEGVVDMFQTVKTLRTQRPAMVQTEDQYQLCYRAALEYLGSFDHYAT

[6] = target: T2, Tyrosine-protein phosphatase non-receptor type 1; experiment: Reversible inhibition of recombinant full length PTP1B (unknown origin) assessed as p-nitrophenyl phosphate conversion to p-nitrophenol after 10 mins by spectrophotometric analysis; procedure, shortened: as §1
[7] = target: T3, Tyrosine-protein phosphatase non-receptor type 2 (Homo sapiens, UniProt P17706); experiment: Inhibition of TCPTP (unknown origin) assessed as p-nitrophenyl phosphate conversion to p-nitrophenol after 10 mins by spectrophotometric analysis; procedure, shortened: as §2
T3 sequence (P17706 whole entry): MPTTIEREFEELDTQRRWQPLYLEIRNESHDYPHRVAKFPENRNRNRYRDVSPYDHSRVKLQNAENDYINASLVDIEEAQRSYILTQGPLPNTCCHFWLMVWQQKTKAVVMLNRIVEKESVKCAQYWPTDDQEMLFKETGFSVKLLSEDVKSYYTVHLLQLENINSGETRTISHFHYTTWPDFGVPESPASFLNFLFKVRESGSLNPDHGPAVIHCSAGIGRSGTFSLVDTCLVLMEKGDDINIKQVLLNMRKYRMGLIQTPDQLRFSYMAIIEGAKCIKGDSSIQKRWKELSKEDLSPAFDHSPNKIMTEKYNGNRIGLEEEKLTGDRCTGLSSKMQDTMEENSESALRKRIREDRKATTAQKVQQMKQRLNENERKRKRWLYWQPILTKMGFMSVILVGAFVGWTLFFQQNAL

[8] = target: T4, Tyrosine-protein phosphatase non-receptor type 2 (Homo sapiens) (UniProt P17706); experiment: Inhibition of TCPTP (unknown origin) assessed as p-nitrophenyl phosphate conversion to p-nitrophenol by spectrophotometric analysis; settings: TDE = time-dependent effect
T4 sequence (whole entry): T3 sequence (P17706 whole entry)

Homo sapiens [9] = species: Homo sapiens; experiment: Selectivity ratio of IC50 for CD45 (unknown origin) to IC50 for recombinant full length PTP1B (unknown origin)
[10] = target: T5, Receptor-type tyrosine-protein phosphatase C (Homo sapiens, UniProt P08575); experiment: Inhibition of CD45 (unknown origin) assessed as p-nitrophenyl phosphate conversion to p-nitrophenol after 10 mins by spectrophotometric analysis; procedure, shortened: as §2
T5 sequence (P08575 whole entry): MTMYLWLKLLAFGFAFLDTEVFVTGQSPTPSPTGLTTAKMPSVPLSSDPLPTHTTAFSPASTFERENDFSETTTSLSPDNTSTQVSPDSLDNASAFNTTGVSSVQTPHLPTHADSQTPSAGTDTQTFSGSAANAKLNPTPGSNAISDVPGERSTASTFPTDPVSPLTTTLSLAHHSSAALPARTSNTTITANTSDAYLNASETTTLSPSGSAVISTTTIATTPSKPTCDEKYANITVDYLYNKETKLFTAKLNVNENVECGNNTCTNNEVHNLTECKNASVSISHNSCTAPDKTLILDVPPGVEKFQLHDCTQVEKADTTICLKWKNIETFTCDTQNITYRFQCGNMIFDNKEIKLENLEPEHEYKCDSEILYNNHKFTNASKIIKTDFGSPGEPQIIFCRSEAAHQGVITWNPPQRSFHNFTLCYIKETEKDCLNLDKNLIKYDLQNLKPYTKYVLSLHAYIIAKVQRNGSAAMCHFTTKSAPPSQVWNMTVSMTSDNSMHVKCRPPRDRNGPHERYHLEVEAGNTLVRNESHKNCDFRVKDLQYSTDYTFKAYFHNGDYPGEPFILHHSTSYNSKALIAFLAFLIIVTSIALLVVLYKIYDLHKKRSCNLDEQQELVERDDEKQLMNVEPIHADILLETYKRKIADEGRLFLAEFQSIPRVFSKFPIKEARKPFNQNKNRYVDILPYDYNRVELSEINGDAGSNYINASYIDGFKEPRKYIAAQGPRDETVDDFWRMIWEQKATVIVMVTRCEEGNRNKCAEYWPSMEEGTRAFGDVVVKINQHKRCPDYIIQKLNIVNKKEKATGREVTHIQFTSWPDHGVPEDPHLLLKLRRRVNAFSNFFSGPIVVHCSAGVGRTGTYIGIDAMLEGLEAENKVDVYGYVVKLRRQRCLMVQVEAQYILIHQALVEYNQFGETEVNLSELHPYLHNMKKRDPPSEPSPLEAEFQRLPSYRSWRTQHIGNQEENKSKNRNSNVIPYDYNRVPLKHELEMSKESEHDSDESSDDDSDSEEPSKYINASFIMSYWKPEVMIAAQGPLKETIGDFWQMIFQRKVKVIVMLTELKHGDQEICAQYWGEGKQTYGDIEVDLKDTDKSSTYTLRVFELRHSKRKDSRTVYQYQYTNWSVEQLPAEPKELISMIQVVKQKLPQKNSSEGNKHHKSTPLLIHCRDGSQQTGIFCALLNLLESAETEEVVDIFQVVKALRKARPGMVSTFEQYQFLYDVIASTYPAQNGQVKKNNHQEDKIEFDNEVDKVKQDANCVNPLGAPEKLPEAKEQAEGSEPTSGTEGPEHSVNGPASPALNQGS

[11] = target: T2, Tyrosine-protein phosphatase non-receptor type 1; experiment: Inhibition of recombinant truncated PTP1B (unknown origin) using pTyr1146 as substrate assessed as inorganic phosphate level after 20 mins by spectrophotometric analysis
Procedure, shortened: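 Truncated recombinant PTP1B (40 nM) with 0.075 mM pTyr1146 in 50 mM Bis-Tris pH 7.2, 1.1 mM DTT, 0.1 M NaCl, 1 mM EDTA. Reaction started with enzyme, run 20 min at 37 C, stopped with malachite green, held 10 min at 37 C. Phosphate read at 620 nm against standard curve, corrected for no-enzyme, no-substrate and inhibitor blanks.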

[12] = target: T6, Tyrosine-protein phosphatase non-receptor type 11 (Homo sapiens, UniProt Q06124); experiment: Inhibition of SHP2 (unknown origin) assessed as p-nitrophenyl phosphate conversion to p-nitrophenol after 10 mins by spectrophotometric analysis; procedure, shortened: as §2
T6 sequence (Q06124 whole entry): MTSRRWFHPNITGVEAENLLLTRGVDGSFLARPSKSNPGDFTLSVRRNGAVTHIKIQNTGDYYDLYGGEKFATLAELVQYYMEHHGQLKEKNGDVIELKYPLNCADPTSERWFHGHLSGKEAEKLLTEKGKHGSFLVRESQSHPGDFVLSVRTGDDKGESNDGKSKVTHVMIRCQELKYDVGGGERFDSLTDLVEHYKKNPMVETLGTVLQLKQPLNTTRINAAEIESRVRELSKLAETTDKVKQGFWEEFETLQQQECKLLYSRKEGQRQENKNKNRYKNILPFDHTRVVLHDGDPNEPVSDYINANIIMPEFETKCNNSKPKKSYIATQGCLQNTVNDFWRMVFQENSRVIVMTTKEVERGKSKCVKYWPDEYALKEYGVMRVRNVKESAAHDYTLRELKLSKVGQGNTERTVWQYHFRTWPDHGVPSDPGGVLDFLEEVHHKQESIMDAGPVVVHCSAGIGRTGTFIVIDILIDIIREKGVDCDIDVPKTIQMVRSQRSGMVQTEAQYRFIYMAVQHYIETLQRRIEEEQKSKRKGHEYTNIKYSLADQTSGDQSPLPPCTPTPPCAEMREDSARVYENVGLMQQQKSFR

[13] = target: T1, Tyrosine-protein phosphatase non-receptor type 1 (Homo sapiens); experiment: Inhibition of recombinant full length PTP1B (unknown origin) assessed as p-nitrophenyl phosphate conversion to p-nitrophenol up to 20 uM after 10 mins by spectrophotometric analysis; procedure, shortened: as §1
[14] = target: T1, Tyrosine-protein phosphatase non-receptor type 1 (Homo sapiens); settings: 50 uM
[15] = target: T2, Tyrosine-protein phosphatase non-receptor type 1; experiment: Competitive inhibition of recombinant full length PTP1B (unknown origin) assessed as p-nitrophenyl phosphate conversion to p-nitrophenol by Lineweaver-Burk plot analysis

SMILES	inhibition [1]	IC50 [2] [µM]	Ratio IC50 (Homo sapiens [3])	IC50 [4] [µM]	IC50 [5] [µM]	Ki [6] [µM]	IC50 [7] [µM]	inhibition [8]	Ratio IC50 (Homo sapiens [9])	IC50 [10] [µM]	IC50 [11] [µM]	IC50 [12] [µM]	inhibition [13]	inhibition [14]	Ki [15] [µM]
CCCOc1c2cccc1Cc1cccc(c1O)Cc1cccc(c1OCCC)Cc1cccc(c1O)C2	–	–	–	–	–	–	–	–	–	–	–	–	inactive	–	–
CCCOc1c2cccc1Cc1cc(C(P(=O)(O)O)P(=O)(O)O)cc(c1O)Cc1cccc(c1OCCC)Cc1cc(C(P(=O)(O)O)P(=O)(O)O)cc(c1O)C2	–	2.5	–	–	> 100	–	4.9	–	–	22	3.9	2.6	–	–	–
CCCOc1c2cccc1Cc1cc(C(P(=O)(O)O)P(=O)(O)O)cc(c1O)Cc1cccc(c1OCCC)Cc1cccc(c1O)C2	tde	1.2	8	13	> 100	0.74	9.3	tde	4	5.7	3.7	1.8	–	–	0.98
CCCOc1c2cccc1Cc1cc(C(O)(P(=O)(O)O)P(=O)(O)O)cc(c1O)Cc1cccc(c1OCCC)Cc1cc(C(O)(P(=O)(O)O)P(=O)(O)O)cc(c1O)C2	–	8.3	–	12	> 100	–	22	–	–	59	7.3	9.2	–	–	–

Second part, the compound after the results:

inhibition [1]	IC50 [2] [µM]	Ratio IC50 (Homo sapiens [3])	IC50 [4] [µM]	IC50 [5] [µM]	Ki [6] [µM]	IC50 [7] [µM]	inhibition [8]	Ratio IC50 (Homo sapiens [9])	IC50 [10] [µM]	IC50 [11] [µM]	IC50 [12] [µM]	inhibition [13]	inhibition [14]	Ki [15] [µM]	SMILES
tde	1.9	14	18	≥ 100	0.68	27	tde	4	8.4	4.1	3.4	–	–	–	CCCOc1c2cccc1Cc1cc(C(O)(P(=O)(O)O)P(=O)(O)O)cc(c1O)Cc1cccc(c1OCCC)Cc1cccc(c1O)C2
–	–	–	–	–	–	–	–	–	–	–	–	–	inactive	–	NCCCC(O)(P(=O)(O)O)P(=O)(O)O
